# Measurements: ChEMBL document CHEMBL4024781, “Comprehensive Synthesis of Amino Acid-Derived Thiazole Peptidomimetic Analogues to Understand the Enigmatic Drug/Substrate-Binding Site of P-Glycoprotein” (J Med Chem, 2018)
# Key:
# P-gp (ABCB1) [1] = target: T1, P-gp (ABCB1) (Homo sapiens, UniProt P08183); assay: Activation of human P-gp expressed in high five insect cell membrane vesicles by measuring the vanadate-sensitive ATPase activity of P-gp at 2.5 uM preincubated for 5 mins in the presence of sodium orthovanadate measured after 20 mins by colorimetric method; settings: read-out: Activity
# T1 sequence (P08183 whole entry): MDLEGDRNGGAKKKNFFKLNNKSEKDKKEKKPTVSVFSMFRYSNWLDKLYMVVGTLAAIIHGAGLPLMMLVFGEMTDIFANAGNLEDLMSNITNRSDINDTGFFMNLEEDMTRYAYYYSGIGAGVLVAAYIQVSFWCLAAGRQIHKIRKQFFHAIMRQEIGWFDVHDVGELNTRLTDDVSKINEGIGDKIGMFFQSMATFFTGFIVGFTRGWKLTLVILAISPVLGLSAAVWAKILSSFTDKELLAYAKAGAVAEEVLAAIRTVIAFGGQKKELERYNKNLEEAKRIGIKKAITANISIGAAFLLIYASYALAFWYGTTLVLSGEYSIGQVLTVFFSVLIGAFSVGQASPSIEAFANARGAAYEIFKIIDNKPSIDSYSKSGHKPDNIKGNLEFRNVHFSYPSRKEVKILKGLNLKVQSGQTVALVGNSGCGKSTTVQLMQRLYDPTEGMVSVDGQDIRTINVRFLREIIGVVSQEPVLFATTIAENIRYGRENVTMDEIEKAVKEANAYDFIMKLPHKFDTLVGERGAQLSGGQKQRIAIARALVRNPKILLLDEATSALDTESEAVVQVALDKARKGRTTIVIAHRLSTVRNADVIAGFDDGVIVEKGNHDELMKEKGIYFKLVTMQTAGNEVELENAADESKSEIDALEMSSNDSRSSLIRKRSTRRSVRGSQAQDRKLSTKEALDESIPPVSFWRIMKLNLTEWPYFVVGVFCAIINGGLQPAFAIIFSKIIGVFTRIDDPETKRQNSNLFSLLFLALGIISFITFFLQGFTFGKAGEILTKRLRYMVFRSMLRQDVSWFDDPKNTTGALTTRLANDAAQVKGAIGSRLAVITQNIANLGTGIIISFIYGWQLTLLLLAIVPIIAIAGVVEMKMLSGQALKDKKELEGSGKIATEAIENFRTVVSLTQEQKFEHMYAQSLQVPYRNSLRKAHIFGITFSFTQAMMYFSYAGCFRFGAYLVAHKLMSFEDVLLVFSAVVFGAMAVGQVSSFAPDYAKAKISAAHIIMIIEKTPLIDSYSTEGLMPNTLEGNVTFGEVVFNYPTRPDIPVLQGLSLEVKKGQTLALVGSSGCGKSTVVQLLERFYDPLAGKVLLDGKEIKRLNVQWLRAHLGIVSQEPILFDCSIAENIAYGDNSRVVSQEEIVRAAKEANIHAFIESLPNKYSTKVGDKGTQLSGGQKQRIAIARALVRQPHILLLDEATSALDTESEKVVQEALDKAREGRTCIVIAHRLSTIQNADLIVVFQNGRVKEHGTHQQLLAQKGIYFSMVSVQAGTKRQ
# P-gp (ABCB1) [2] = target: T1, P-gp (ABCB1); assay: Activation of human P-gp expressed in high five insect cell membrane vesicles by measuring the vanadate-sensitive ATPase activity of P-gp at 0.05 uM preincubated for 5 mins in the presence of sodium orthovanadate measured after 20 mins by colorimetric method; settings: read-out: Activity
# P-gp (ABCB1) [3] = target: T1, P-gp (ABCB1); assay: Activation of human P-gp expressed in high five insect cell membrane vesicles by measuring the vanadate-sensitive ATPase activity of P-gp at 0.5 uM preincubated for 5 mins in the presence of sodium orthovanadate measured after 20 mins by colorimetric method; settings: read-out: Activity
# P-gp (ABCB1) [4] = target: T1, P-gp (ABCB1); assay: Inhibition of human P-gp expressed in high five insect cell membrane vesicles by measuring the vanadate-sensitive ATPase activity of P-gp at 2.5 uM preincubated for 5 mins in the presence of sodium orthovanadate measured after 20 mins by colorimetric method
# P-gp (ABCB1) [5] = target: T1, P-gp (ABCB1); assay: Inhibition of human P-gp expressed in high five insect cell membrane vesicles by measuring the vanadate-sensitive ATPase activity of P-gp at 0.5 uM preincubated for 5 mins in the presence of sodium orthovanadate measured after 20 mins by colorimetric method
# [6] = Cytotoxicity in parental HEK293-pcDNA 3.1 transfected cells assessed as cell survival at 10 uM after 72 hrs by MTT assay; assay type: cell-based; settings: human, parental HEK293 cells transfected with pcDNA 3.1
# Summary of the method: (§1)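 HEK293 cells stably transfected with empty pcDNA3.1 vector or ABCB1 vector, kept in DMEM with 10% FBS, 1% penicillin/streptomycin, and 2 mg/mL G418 at 37°C in 5% CO2. Cells were seeded at 5000/well, and after 24 h treated with test compound alone, diluted from 10 mM DMSO stocks into medium. After 72 h, viability was read by MTT (4 mg/mL, 4 h), with formazan dissolved in DMSO and absorbance read at 570 nm.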
# [7] = Cytotoxicity in P-gp tranfected HEK293 cells assessed as cell survival at 10 uM after 72 hrs by MTT assay; assay type: ADME, cell-based; settings: human, P-gp transfected HEK293 cells; summary of the method: as §1
Compound,"activity at 20 min, 2.5 µM (P-gp (ABCB1) [1])","activity at 20 min, 0.5 µM (P-gp (ABCB1) [3])",other results
COc1cc(CC(=O)N[C@H](c2nc(C(=O)NC3CCC(F)(F)CC3)cs2)C(C)C)cc(OC)c1OC,70.2%,–,–
COc1cc(C(=O)N[C@H](c2nc(C(=O)Nc3ccccc3NC(=O)c3ccccc3)cs2)C(C)C)cc(OC)c1OC,–,52%,"activity at 20 min, 0.05 µM (P-gp (ABCB1) [2]): ≤ 10%"
COc1cc(C(=O)N[C@H](c2nc(C(=S)NC3CCCCC3)cs2)C(C)C)cc(OC)c1OC,27%,≤ 10%,–
COc1cc(C(=O)N[C@H](c2nc(C(=O)Nc3ccccc3C(=O)c3ccc(N=[N+]=[N-])cc3)cs2)C(C)C)cc(OC)c1OC,169%,148%,–
COc1cc(C(=O)N[C@H](c2nc(C(=O)Nc3ccccc3Cc3ccccc3)cs2)C(C)C)cc(OC)c1OC,–,112%,"activity at 20 min, 0.05 µM (P-gp (ABCB1) [2]): 15%"
COc1cc(C(=O)N[C@H](c2nc(C(=O)NC3CC3)cs2)C(C)C)cc(OC)c1OC,–,≤ 10%,"activity at 20 min, 0.05 µM (P-gp (ABCB1) [2]): ≤ 10%"
COc1cc(C(=O)NC(c2nc(C(=O)NC3CCC(C(F)(F)F)CC3)cs2)C(C)C)cc(OC)c1OC (stereo not drawn),–,≤ 10%,"inhibition at 20 min, 2.5 µM (P-gp (ABCB1) [4]): 21.7%"
COc1cc(C(=O)N[C@H](c2nc(C(=O)Nc3ccc(F)cc3)cs2)C(C)C)cc(OC)c1OC,244%,59.5%,–
COc1cc(C(=O)N[C@H](c2nc(C(=O)NC3CCN(c4ncccn4)CC3)cs2)C(C)C)cc(OC)c1OC,83%,17.1%,–
CC(C)[C@H](NC(=O)c1ccccc1N=[N+]=[N-])c1nc(C(=O)Nc2ccccc2C(=O)c2ccccc2)cs1,182%,142%,–
COc1cc(C(=O)N[C@H](c2nc(C(=O)NC34CC5CC(CC(C5)C3)C4)cs2)C(C)C)cc(OC)c1OC,–,≤ 10%,"activity at 20 min, 0.05 µM (P-gp (ABCB1) [2]): ≤ 10%"
CC(C)[C@H](NC(=O)c1cnc2ccccc2c1)c1nc(C(=O)NC2CCC(F)(F)CC2)cs1,83.9%,–,–
COc1cc(C(=O)N[C@H](c2nc(C(=O)NCC3CCC(F)(F)CC3)cs2)C(C)C)cc(OC)c1OC,20.7%,–,"inhibition at 20 min, 0.5 µM (P-gp (ABCB1) [5]): 27%"
COc1cc(C(=O)N[C@H](c2nc(C(=O)Nc3ccccc3C(=O)c3ccc(Br)cc3)cs2)C(C)C)cc(OC)c1OC,–,149%,"activity at 20 min, 0.05 µM (P-gp (ABCB1) [2]): 309%"
COc1cc(C(=O)N[C@H](c2nc(C(=O)N[C@H]3CCCc4ccccc43)cs2)C(C)C)cc(OC)c1OC,123%,108%,–
CC(C)[C@H](NC(=O)c1ccc(N=[N+]=[N-])cc1)c1nc(C(=O)Nc2ccccc2C(=O)c2ccccc2)cs1,164%,135%,–
COc1cc(C(=O)N[C@H](c2nc(C(=O)N3CCC(=O)CC3)cs2)C(C)C)cc(OC)c1OC,≤ 10%,≤ 10%,–
COc1cc(C(=O)NC(c2nc(C(=O)NCC3CCC(N)CC3)cs2)C(C)C)cc(OC)c1OC (stereo not drawn),≤ 10%,≤ 10%,–
COc1cc(C(=O)N[C@H](c2nc(C(=O)N3CCC(N4CCCCC4)CC3)cs2)C(C)C)cc(OC)c1OC,47.2%,37.2%,–

Compound,"activity at 20 min, 2.5 µM (P-gp (ABCB1) [1])","activity at 20 min, 0.5 µM (P-gp (ABCB1) [3])",other results
COc1cc(C(=O)N[C@H](c2nc(C(=O)N3CCC(F)(F)CC3)cs2)C(C)C)cc(OC)c1OC,55.9%,40.9%,–
COc1cc(C(=O)N[C@H](c2nc(C(=O)NCCCC(F)(F)F)cs2)C(C)C)cc(OC)c1OC,77.3%,17.1%,–
COc1cc(C(=O)N[C@H](c2nc(C(=O)NC3CCOCC3)cs2)C(C)C)cc(OC)c1OC,≤ 10%,26.9%,–
COc1ccc(C(=O)N[C@H](c2nc(C(=O)NC3CCC(F)(F)CC3)cs2)C(C)C)cc1,35.8%,–,–
COc1cc(C(=O)N[C@H](c2nc(C(=O)NCC3CCNCC3)cs2)C(C)C)cc(OC)c1OC,≤ 10%,23%,–
COc1cc(C(=O)N[C@H](c2nc(C(=O)N3CCC(C(F)(F)F)CC3)cs2)C(C)C)cc(OC)c1OC,75.6%,13.3%,–
COc1cc(NC(=O)c2csc([C@@H](NC(=O)c3ccccc3C(=O)c3ccccc3)C(C)C)n2)cc(OC)c1OC,–,46%,"activity at 20 min, 0.05 µM (P-gp (ABCB1) [2]): ≤ 10%"
CC(C)[C@H](NC(=O)c1ccccc1)c1nc(C(=O)NC2CCC(F)(F)CC2)cs1,10.5%,–,–
COc1cc(C(=O)NCc2nc(C(=O)NC3CCC(F)(F)CC3)cs2)cc(OC)c1OC,13%,≤ 10%,–
COc1cc(C(=O)C(=O)N[C@H](c2nc(C(=O)NC3CCC(F)(F)CC3)cs2)C(C)C)cc(OC)c1OC,178%,–,–
COc1cc(C(=O)N[C@H](c2nc(C(=O)NC3CCC3)cs2)C(C)C)cc(OC)c1OC,≤ 10%,25.3%,–
COc1cc(C(=O)N[C@H](c2nc(C(=O)NC3CCS(=O)(=O)CC3)cs2)C(C)C)cc(OC)c1OC,≤ 10%,≤ 10%,–
COc1cc(C(=O)N[C@H](c2nc(C(=O)Nc3ccccc3C(=O)Nc3ccccc3)cs2)C(C)C)cc(OC)c1OC,–,142%,"activity at 20 min, 0.05 µM (P-gp (ABCB1) [2]): 21%"
CC(C)[C@H](NC(=O)C1CCOCC1)c1nc(C(=O)NC2CCC(F)(F)CC2)cs1,≤ 10%,–,–
COc1cc(C(=O)N[C@H](c2nc(C(=O)Nc3ccccc3Oc3ccccc3)cs2)C(C)C)cc(OC)c1OC,–,88%,"activity at 20 min, 0.05 µM (P-gp (ABCB1) [2]): ≤ 10%"
COc1cc(C(=S)N[C@H](c2nc(C(=S)NC3CCC(F)(F)CC3)cs2)C(C)C)cc(OC)c1OC,64%,25%,–
CC(C)[C@H](NC(=O)c1cncnc1)c1nc(C(=O)NC2CCC(F)(F)CC2)cs1,≤ 10%,–,–
COc1ccc(C(=O)N[C@H](c2nc(C(=O)NC3CCC(F)(F)CC3)cs2)C(C)C)cc1OC,11.9%,–,–
COc1cc(C(=O)N[C@H](c2nc(C(=O)NC3CCNCC3)cs2)C(C)C)cc(OC)c1OC,14.5%,46.3%,–

Compound,"activity at 20 min, 2.5 µM (P-gp (ABCB1) [1])","activity at 20 min, 0.5 µM (P-gp (ABCB1) [3])",other results
CC(C)[C@H](NC(=O)c1cscn1)c1nc(C(=O)NC2CCC(F)(F)CC2)cs1,49.7%,–,–
COc1cc(C(=O)N[C@H](c2nc(C(=O)NC3CCN(Cc4ccccc4)CC3)cs2)C(C)C)cc(OC)c1OC,154%,169%,–
CC(C)[C@H](NC(=O)c1cccc(N=[N+]=[N-])c1)c1nc(C(=O)Nc2ccccc2C(=O)c2ccccc2)cs1,194%,122%,–
COc1cc(C(=O)N[C@H](c2nc(C(=O)N3CCC(N)CC3)cs2)C(C)C)cc(OC)c1OC,≤ 10%,45.4%,–
COc1cc(C(=O)N[C@H](c2nc(C(=O)NC3CCN(C(=O)OC(C)(C)C)CC3)cs2)C(C)C)cc(OC)c1OC,48%,52.7%,–
COc1cc(C(=O)N[C@H](c2nc(C(=O)NC3CCC(C)(C)CC3)cs2)C(C)C)cc(OC)c1OC,34.3%,≤ 10%,–
COc1cc(C(=O)N2CCCC2c2nc(C(=O)NC3CCC(F)(F)CC3)cs2)cc(OC)c1OC (stereo not drawn),21%,≤ 10%,–
COc1cc(C(=O)Nc2nc(C(=O)NC3CCC(F)(F)CC3)cs2)cc(OC)c1OC,60.2%,53.9%,–
CC(C)[C@H](NC(=O)c1ccc(N=[N+]=[N-])cc1)c1nc(C(=O)Nc2ccccc2C(=O)c2ccc(Br)cc2)cs1,84.7%,99.4%,–
CC(C)[C@H](N)c1nc(C(=O)NC2CCC(F)(F)CC2)cs1,≤ 10%,≤ 10%,–
COc1cc(C(=O)N[C@H](c2nc(C(=O)Nc3cccc(C(=O)c4ccccc4)c3)cs2)C(C)C)cc(OC)c1OC,–,143%,"activity at 20 min, 0.05 µM (P-gp (ABCB1) [2]): 13%"
COc1cc(C(=O)N[C@H](c2nc(C(=O)N(C3CCCCC3)C3CCCCC3)cs2)C(C)C)cc(OC)c1OC,134%,109%,–
COc1cc(C(=O)N[C@H](c2nc(C(=O)Nc3cc(F)c(F)c(F)c3)cs2)C(C)C)cc(OC)c1OC,176%,57%,–
COc1cc(C(=S)N[C@H](c2nc(C(=S)NC3CCCCC3)cs2)C(C)C)cc(OC)c1OC,92%,65%,–
COc1cc(C(=O)N[C@H](c2nc(C(=O)NC3CCC(=O)CC3)cs2)C(C)C)cc(OC)c1OC,≤ 10%,13.1%,–
COc1cc(C(=O)NC(CC(C)C)c2nc(C(=O)NC3CCC(F)(F)CC3)cs2)cc(OC)c1OC (stereo not drawn),68%,16%,–
COc1cc(C(=O)N[C@H](c2nc(C(=O)NC3CCCC3)cs2)C(C)C)cc(OC)c1OC,≤ 10%,≤ 10%,–
O[C@@H](COc1cccc2ncccc12)CN1CCN([C@@H]2c3ccccc3[C@@H]3[C@H](c4ccccc42)C3(F)F)CC1 [ZOSUQUIDAR],–,–,"viability at 72 h, 10 µM [6]: > 80%; viability at 72 h, 10 µM [7]: > 80%"
